Assay results as given in ChEMBL document CHEMBL4184298, “Development of Potent Inhibitors of Receptor Tyrosine Kinases by Ligand-Based Drug Design and Target-Biased Phenotypic Screening” (J Med Chem, 2018).
The source made the active and inactive calls. No cut-off for these calls is given here.

What was measured:
Mus musculus = species on record: Mus musculus; assay: Antiproliferative activity against mouse AXL-positive Breast cancer cells after 5 days by PrestoBlue assay; assay type: functional
How it was run: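 Cell proliferation: AXL+ cells were exposed to 8-point half-log dilutions (0.03–100 μM). Viability was read with PrestoBlue reagent on day 5.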

[1] = target: RAC-alpha serine/threonine-protein kinase (Homo sapiens, UniProt P31749); assay: Inhibition of AKT (unknown origin) using poly [Glu, Try] 4:1 as substrate in presence of [gamma-33P]ATP
How it was run: (§1)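 Radiometric assay on recombinant kinase: ³³P incorporation into the kinase substrate was measured and activity was expressed relative to a DMSO control.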

Aurora kinase A = target: T1, Aurora kinase A (Homo sapiens, UniProt O14965); assay: Inhibition of human partial length Aurora A (E122 to K401 residues) expressed in mammalian expression system using poly [Glu, Try] 4:1 as substrate in presence of [gamma-33P]ATP; how it was run: as §1
T1 sequence (O14965 whole entry): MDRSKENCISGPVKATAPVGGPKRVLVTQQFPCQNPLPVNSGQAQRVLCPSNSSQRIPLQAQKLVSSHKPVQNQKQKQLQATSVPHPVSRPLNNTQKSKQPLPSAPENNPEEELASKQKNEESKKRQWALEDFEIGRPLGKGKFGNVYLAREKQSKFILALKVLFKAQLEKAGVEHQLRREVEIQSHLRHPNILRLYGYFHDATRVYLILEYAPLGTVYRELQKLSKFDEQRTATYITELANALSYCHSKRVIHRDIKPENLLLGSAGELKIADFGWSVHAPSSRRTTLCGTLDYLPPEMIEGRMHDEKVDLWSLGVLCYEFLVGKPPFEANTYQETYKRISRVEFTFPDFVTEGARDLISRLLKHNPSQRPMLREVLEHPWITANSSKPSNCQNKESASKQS

[2] = target: Mast/stem cell growth factor receptor Kit (Homo sapiens, UniProt P10721); assay: Inhibition of wild-type human partial length KIT (I571 to D952 residues) expressed in bacterial expression system using poly [Glu, Try] 4:1 as substrate in presence of [gamma-33P]ATP; how it was run: as §1
[3] = target: Hepatocyte growth factor receptor (Homo sapiens, UniProt P08581); assay: Inhibition of wild-type human partial length MET (D1010 to S1367 residues) expressed in bacterial expression system using poly [Glu, Try] 4:1 as substrate in presence of [gamma-33P]ATP; how it was run: as §1
[4] = target: Proto-oncogene tyrosine-protein kinase Src (Homo sapiens, UniProt P12931); assay: Inhibition of wild-type human partial length SRC (L240 to L536 residues) expressed in bacterial expression system using poly [Glu, Try] 4:1 as substrate in presence of [gamma-33P]ATP
[5] = target: Vascular endothelial growth factor receptor 2 (Homo sapiens, UniProt P35968); assay: Inhibition of wild-type human partial length VEGFR2 (R787 to P1253 residues) expressed in mammalian expression system using poly [Glu, Try] 4:1 as substrate in presence of [gamma-33P]ATP
[6] = target: Serine/threonine-protein kinase mTOR (Homo sapiens, UniProt P42345); assay: Inhibition of wild-type human partial length MTOR (L1382 to W2549 residues) expressed in mammalian expression system using poly [Glu, Try] 4:1 as substrate in presence of [gamma-33P]ATP; how it was run: as §1
[7] = target: T2, Tyrosine-protein kinase receptor TYRO3 (Homo sapiens, UniProt Q06418); assay: Inhibition of wild-type human partial length TYRO3 (S497 to T814 residues) expressed in bacterial expression system using poly [Glu, Try] 4:1 as substrate in presence of [gamma-33P]ATP; how it was run: as §1
T2 sequence (Q06418 whole entry): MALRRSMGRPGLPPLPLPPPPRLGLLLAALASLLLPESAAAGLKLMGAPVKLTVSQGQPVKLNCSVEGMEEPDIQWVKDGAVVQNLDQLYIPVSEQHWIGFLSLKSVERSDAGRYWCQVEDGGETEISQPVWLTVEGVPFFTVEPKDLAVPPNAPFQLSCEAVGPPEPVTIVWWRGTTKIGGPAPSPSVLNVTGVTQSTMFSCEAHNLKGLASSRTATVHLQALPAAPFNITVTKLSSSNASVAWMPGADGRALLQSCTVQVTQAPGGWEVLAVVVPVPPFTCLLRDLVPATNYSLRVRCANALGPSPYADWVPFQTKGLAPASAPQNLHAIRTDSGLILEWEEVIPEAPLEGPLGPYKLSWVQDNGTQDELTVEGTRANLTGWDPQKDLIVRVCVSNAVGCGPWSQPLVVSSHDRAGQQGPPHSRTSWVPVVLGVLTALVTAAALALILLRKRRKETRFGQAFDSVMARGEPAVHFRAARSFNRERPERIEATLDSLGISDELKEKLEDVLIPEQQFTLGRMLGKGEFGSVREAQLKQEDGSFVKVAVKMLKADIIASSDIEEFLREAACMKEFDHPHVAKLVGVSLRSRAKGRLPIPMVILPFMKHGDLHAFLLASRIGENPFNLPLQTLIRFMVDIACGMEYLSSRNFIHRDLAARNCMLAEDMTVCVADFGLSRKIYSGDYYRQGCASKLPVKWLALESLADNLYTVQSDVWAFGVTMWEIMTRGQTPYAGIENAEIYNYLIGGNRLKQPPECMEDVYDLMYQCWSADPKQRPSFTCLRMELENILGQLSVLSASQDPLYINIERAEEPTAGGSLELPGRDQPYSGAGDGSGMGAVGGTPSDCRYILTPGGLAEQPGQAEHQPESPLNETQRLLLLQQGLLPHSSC

RAC-alpha serine/threonine-protein kinase, sequence (P31749 whole entry): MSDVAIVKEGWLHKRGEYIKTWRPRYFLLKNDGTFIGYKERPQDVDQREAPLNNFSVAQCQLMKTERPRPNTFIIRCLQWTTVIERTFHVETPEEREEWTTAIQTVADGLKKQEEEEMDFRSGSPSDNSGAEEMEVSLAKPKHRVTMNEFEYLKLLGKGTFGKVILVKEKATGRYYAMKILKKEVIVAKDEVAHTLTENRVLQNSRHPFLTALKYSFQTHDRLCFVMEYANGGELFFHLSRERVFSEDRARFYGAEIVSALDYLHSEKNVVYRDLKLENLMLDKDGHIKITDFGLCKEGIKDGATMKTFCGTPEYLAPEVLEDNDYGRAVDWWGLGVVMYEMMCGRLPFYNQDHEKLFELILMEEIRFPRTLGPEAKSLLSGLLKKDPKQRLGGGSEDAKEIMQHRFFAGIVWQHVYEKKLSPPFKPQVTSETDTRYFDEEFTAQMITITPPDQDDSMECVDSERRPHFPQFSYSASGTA
Proto-oncogene tyrosine-protein kinase Src, sequence (P12931 2-536 limits assumed): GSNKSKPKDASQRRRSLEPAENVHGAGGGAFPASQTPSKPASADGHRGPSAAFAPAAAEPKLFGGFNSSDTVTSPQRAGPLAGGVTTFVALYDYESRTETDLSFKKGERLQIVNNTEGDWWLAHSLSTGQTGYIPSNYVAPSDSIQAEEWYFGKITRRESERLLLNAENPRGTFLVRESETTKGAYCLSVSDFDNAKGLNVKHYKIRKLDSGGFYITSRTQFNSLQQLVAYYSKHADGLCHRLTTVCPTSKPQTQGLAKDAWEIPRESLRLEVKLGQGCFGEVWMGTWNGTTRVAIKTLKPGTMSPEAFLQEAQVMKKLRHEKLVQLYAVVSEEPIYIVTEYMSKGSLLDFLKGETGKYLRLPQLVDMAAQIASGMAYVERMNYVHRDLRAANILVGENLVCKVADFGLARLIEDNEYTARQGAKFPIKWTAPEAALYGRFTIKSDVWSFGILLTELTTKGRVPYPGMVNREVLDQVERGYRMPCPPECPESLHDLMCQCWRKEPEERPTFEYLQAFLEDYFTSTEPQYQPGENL
Vascular endothelial growth factor receptor 2, sequence (P35968 whole entry, the tested form may be a part): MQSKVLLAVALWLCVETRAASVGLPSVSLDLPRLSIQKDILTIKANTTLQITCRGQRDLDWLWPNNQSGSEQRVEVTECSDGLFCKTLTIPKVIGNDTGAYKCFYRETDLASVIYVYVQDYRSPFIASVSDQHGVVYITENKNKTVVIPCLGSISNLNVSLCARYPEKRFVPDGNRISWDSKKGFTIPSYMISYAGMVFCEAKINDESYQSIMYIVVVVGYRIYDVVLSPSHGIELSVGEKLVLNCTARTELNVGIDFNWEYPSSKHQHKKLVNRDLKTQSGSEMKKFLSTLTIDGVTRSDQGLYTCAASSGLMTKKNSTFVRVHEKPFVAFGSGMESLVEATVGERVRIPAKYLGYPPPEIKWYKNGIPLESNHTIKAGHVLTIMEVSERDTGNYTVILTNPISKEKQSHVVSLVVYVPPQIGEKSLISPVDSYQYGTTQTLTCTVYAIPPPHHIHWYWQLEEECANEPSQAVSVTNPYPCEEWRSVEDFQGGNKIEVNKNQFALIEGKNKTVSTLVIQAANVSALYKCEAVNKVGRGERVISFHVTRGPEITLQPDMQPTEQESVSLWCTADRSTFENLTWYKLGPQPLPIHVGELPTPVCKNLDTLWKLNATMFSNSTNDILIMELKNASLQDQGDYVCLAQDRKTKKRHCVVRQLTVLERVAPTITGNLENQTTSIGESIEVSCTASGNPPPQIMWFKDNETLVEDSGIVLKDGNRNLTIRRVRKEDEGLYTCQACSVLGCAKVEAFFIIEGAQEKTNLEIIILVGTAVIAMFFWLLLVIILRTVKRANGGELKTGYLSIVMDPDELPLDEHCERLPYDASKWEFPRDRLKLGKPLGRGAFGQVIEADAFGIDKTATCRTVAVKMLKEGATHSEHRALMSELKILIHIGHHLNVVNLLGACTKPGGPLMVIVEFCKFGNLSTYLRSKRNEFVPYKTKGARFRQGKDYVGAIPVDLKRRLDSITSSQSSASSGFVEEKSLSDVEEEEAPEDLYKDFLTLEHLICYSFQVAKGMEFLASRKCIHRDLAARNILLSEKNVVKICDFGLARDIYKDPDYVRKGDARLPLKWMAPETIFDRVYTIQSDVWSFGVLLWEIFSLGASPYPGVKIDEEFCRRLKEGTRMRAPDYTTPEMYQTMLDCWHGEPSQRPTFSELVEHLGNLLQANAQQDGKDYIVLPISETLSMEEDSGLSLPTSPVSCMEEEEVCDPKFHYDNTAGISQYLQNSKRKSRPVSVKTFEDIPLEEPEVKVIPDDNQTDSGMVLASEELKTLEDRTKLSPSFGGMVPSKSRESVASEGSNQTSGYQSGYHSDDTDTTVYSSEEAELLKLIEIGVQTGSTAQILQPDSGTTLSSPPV
Hepatocyte growth factor receptor, sequence (P08581 whole entry, the tested form may be a part): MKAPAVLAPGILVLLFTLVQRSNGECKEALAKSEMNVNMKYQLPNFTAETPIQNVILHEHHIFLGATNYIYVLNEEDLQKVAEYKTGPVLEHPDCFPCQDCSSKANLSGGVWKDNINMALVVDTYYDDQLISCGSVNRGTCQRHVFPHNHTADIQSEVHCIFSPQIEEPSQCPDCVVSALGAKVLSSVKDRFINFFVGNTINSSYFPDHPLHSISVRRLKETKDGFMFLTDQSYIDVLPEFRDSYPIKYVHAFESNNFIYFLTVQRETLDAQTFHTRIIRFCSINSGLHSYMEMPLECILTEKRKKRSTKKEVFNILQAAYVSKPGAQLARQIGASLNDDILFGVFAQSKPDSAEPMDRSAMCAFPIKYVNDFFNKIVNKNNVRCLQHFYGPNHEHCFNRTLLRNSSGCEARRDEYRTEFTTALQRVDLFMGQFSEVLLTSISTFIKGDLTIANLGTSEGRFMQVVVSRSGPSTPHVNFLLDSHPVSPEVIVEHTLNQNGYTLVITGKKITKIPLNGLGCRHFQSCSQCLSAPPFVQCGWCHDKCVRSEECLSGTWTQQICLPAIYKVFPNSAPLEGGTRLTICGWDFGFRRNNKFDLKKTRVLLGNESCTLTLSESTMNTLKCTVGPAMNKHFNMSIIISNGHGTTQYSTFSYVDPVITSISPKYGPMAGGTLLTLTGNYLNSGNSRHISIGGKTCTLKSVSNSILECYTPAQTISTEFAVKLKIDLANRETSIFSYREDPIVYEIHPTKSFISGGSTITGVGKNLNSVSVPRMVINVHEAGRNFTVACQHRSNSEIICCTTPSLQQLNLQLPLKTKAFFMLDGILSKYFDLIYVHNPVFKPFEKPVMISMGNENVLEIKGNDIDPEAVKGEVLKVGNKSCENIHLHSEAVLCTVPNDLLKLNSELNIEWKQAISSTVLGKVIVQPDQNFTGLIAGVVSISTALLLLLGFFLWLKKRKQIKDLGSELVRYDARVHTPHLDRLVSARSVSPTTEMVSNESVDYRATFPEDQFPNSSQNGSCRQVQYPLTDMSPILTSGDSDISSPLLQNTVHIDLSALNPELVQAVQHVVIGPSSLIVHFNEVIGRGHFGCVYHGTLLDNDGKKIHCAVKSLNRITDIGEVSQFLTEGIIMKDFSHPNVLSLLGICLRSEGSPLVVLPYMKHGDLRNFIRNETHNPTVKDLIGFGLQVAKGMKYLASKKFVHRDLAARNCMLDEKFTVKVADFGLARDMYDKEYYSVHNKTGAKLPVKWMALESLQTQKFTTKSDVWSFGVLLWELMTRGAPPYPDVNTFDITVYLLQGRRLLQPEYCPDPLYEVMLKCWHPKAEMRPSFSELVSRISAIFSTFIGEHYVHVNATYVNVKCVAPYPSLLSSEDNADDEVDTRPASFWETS
Mast/stem cell growth factor receptor Kit, sequence (P10721 whole entry, the tested form may be a part): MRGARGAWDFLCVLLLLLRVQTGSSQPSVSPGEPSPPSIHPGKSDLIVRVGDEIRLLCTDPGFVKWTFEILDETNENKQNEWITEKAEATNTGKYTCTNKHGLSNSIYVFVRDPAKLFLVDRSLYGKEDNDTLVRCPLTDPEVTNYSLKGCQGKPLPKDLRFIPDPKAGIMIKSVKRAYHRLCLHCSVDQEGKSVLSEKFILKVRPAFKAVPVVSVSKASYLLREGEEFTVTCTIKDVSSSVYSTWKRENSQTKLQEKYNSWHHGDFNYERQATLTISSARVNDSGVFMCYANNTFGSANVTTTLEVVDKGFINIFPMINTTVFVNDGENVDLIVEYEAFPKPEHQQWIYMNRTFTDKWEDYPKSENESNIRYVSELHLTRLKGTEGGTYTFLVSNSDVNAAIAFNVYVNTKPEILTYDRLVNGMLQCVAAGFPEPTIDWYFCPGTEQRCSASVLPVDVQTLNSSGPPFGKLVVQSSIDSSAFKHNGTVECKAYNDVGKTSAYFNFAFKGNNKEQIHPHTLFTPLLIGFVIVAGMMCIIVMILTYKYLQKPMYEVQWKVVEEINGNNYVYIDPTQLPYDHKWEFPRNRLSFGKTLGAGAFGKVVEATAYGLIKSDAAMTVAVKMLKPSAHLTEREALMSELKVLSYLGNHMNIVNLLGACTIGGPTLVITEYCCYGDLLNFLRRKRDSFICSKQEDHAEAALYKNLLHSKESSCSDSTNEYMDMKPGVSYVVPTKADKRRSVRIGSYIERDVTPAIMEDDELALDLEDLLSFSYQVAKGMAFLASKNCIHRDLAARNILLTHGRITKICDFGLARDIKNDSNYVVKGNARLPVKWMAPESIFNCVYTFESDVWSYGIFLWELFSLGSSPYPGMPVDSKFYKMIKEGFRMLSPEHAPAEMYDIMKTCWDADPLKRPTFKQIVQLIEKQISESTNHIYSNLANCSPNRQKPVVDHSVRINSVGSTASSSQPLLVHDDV

With CNc1ccc(-c2nn(Cc3cn(Cc4ccccc4)nn3)c3nc(NC)ncc23)cn1 the Activity (Mus musculus) was “inactive”.
With CNc1ncc2c(-c3ccc(N4CCNCC4)nc3)nn(Cc3cn(-c4ccc(OC)cc4)nn3)c2n1 the Activity (Mus musculus) was “inactive”.
CNc1ncc2c(-c3ccc(N4CCNCC4)nc3)nn(Cc3cn(C4CCCCC4O)nn3)c2n1 (stereo unspecified) was tested, and the Activity (Mus musculus) was “inactive”.
CNc1ncc2c(-c3ccc(N4CCNCC4)nc3)nn(Cc3cn(-c4ccccc4)nn3)c2n1 was tested, and the Activity (Mus musculus) was “inactive”.
CNc1ncc2c(-c3ccc(N4CCNCC4)nc3)nn(Cc3cn(-c4ccc(Cl)cc4)nn3)c2n1 was tested, and the Activity (Mus musculus) was “inactive”.
In the case of CNc1ncc2c(-c3ccc(N4CCNCC4)nc3)nn(Cc3cn(Cc4ccccc4)nn3)c2n1, the Activity (Mus musculus) is reported as “Active”, the IC50 [1] is reported as > 10 µM and the IC50 (Aurora kinase A) is reported as 1.8 µM. For the same molecule, the IC50 [2] was > 10 µM, the IC50 [3] was > 10 µM and the IC50 [4] was 1 µM. For the same molecule, the IC50 [5] was > 10 µM, the IC50 [6] was > 10 µM and the IC50 [7] was > 10 µM.
For CNc1ncc2c(-c3cnc4[nH]ccc4c3)nn(Cc3cn(Cc4ccccc4)nn3)c2n1, the Activity (Mus musculus) was “inactive”.
In the case of CNc1ncc2c(-c3ccc(N4CCNCC4)nc3)nn(Cc3cn(C4CCCC4O)nn3)c2n1 (stereo unspecified), the Activity (Mus musculus) is reported as “inactive”.
